# Results: the M2OR odorant receptor database
# Target: T1, OR5AC2 (Homo sapiens) (UniProt Q9NZP5)
# T1 sequence (whole entry): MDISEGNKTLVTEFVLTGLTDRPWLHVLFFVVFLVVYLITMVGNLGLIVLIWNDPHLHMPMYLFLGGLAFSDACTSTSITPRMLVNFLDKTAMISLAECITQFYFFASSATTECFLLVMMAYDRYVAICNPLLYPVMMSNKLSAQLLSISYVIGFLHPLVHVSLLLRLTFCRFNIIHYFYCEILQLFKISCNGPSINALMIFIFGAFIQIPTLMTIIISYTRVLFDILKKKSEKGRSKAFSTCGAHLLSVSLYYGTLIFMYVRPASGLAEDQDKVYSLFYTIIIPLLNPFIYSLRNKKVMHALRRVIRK
# Conditions: stereoisomer not certain
# Outline: (§1)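 Values were gathered from published papers (main text and supplementary material), with extra details requested from the original authors when needed, and checked for typos and inconsistencies. Each receptor–molecule pair is called responsive (active) if the original authors judged the measured signal statistically different from baseline, and non-responsive (inactive) otherwise. Assay methods varied by source, often transient mammalian cell-line luciferase assays. Recorded details include cell line, G-protein, co-transfected protein and tags.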
row,Compound,odorant receptor agonist call
1,CC(C)(C)C1CCCCC1OCCCCO (stereo not given),inactive
2,C=CC(C)(CCC=C(C)C)OC(C)=O (stereo not given),inactive
3,CCc1ccc(CC(C)(C)C=O)cc1,inactive
4,CCCCCC1COCCC1OC(C)=O (stereo not given),inactive
5,CC(C)CCCC(C)(C)O,inactive
6,OCc1ccccc1,inactive
7,COC1CC2CC1C1CC(C=O)CC21 (stereo not given),inactive
8,CCCCC1CCC(=O)O1 (stereo not given),inactive
9,CCC=C(C)C(O)CCCCC (stereo not given),inactive
10,CC(=O)OCc1ccccc1,inactive

# Target: T2, OR5AN1 (Homo sapiens) (UniProt Q8NGI8)
# T2 sequence (whole entry): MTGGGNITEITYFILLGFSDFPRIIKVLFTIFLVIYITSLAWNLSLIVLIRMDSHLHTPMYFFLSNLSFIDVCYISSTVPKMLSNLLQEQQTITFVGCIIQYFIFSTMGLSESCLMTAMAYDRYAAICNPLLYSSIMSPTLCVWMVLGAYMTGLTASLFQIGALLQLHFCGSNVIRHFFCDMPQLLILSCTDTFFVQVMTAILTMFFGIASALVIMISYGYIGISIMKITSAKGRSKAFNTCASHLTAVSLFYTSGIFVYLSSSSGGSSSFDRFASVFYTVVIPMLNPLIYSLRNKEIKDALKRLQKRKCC
# Conditions: stereoisomer not certain
# Outline: as §1
row,Compound,odorant receptor agonist call
1,O=C1C=CCCCCCCCCCCCCO1,active
2,CCC(=O)OCC(C)(C)OC(C)C1CCCC(C)(C)C1 (stereo not given),inactive
3,OC1CCCCCCCCCCCCCC1,inactive
4,CCCCCCCCCCCCCC(C)=O,inactive
5,O=C1CCCCCCCCCC1,inactive
6,CC1CC=CCCCCCCCCC(=O)C1 (stereo not given),active
7,O=C1CCCCCCCCC1,inactive
8,CC1CC=CCCCCCCCCCC(=O)C1 (stereo not given),active
9,O=C1CCCC=CCCCCCCCCCC1,active
10,CC1CCCCCCCCCCCC(=O)C1 (stereo not given),active
11,CCCCCCCC(=O)CCCCCCC,inactive
12,CC1C(C)(C)C2=C(C(=O)CCC2)C1(C)C (stereo not given),inactive
13,O=C1CCCCCCC=CCCCCCCC1,active
14,O=C1CCCCCCCCCCCCCC1,active
15,O=C1CCCCCC=CCCCCCCCCO1,active
16,C1CCCCCCCCCCCCCC1,inactive

# Target: T3, OR5B17 (Homo sapiens) (UniProt Q8NGF7)
# T3 sequence (whole entry): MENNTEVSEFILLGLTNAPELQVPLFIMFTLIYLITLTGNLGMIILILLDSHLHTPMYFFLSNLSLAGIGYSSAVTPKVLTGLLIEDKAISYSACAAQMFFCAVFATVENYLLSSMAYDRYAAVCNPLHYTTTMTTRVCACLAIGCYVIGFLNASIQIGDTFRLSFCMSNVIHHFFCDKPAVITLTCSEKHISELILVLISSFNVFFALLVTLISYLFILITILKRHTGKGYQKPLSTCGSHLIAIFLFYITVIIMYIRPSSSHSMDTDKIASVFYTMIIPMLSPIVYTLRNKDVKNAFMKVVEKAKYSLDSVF
# Conditions: stereoisomer not certain
# Outline: as §1
row,Compound,odorant receptor agonist call
1,CC(C)(C)C1CCCCC1OCCCCO (stereo not given),inactive
2,Cc1occc(=O)c1OC(=O)C(C)C,inactive
3,C=CC(C)(CCC=C(C)C)OC(C)=O (stereo not given),inactive
4,CCc1ccc(CC(C)(C)C=O)cc1,active
5,CCCCCC1COCCC1OC(C)=O (stereo not given),inactive
6,CCCC(C)C(=O)OCC (stereo not given),inactive
7,CC(C)CCCC(C)(C)O,inactive
8,OCc1ccccc1,inactive
9,COC1CC2CC1C1CC(C=O)CC21 (stereo not given),inactive
10,CCCCC1CCC(=O)O1 (stereo not given),inactive
11,CC=CC(=O)C1C(C)=CCCC1(C)C (stereo not given),inactive
12,CCC=C(C)C(O)CCCCC (stereo not given),inactive
13,CCOC(=O)CC1(C)OCCO1,inactive
14,CC(=O)OCc1ccccc1,inactive
